This is an account of results in the EternaBench riboswitch data.

The data set deals with MS2 coat protein. Nature of the data set: apparent Kd, MS2 coat protein; higher = weaker binding; RNA-MaP array; FMN 200 µM where present. Summed up:
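Stalled E. coli RNA polymerase transcribed each design on Illumina sequencing-chip clusters. The clusters were titrated with SNAP-549-labelled MS2 coat protein, starting at 0.7 or 1.5 nM and doubling up to 3 µM, first without ligand and then with constant ligand, in 100 mM Tris-HCl pH 7.5, 80 mM KCl, 4 mM MgCl2, BSA, DTT, yeast tRNA and Tween-20. Green signal was normalised to red-channel RNA signal and to the control-cluster median Fmax. The apparent Kd is the median of filtered binding-curve fits made for each cluster.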

Where [1] appears, read: designed as: OFF switch for flavin mononucleotide, no ligand.
Setting [2] is: ligand present: flavin mononucleotide, designed as: OFF switch for flavin mononucleotide.
The mark [3] stands for this setting: designed as: ON switch for flavin mononucleotide, no ligand.
Where [4] appears, read: ligand present: flavin mononucleotide, designed as: ON switch for flavin mononucleotide.

For the sequence “UUGUUGUGUGUAGGAUAUGCAUAUUAUUAUUAUGCAGAAGGACAUGAGGAUCACCCAUGUGUAUUAUUAUUAUAUAUUAUAUAU”, the “apparent Kd” value by setting is: under setting [1], 24.6 nM; under setting [2], 38 nM.

For “GUGGUCAGACAUGAGGAUCACCCAUGUGGAAUAAAUAAGGAUUAGGAUAUGGAAUAUAGGAUAUACCAGAAGGAAUGGUUGGUG”, the “apparent Kd” value under setting [3] stood at 97.8 nM and the “apparent Kd” value under setting [4] came out at 103 nM.

Consider “UGGACCGAGCUAUCGGUUGACUCGGAGGAUAUGACAUGAGGAUCACCCAUGUGGGAUCUAAAUUGUCAGAAGGCUGGUUCUGGG”, for which the “apparent Kd” value is 675 nM under setting [1] and 229 nM under setting [2].

“CCGCCCUGAGGAUAUCCACCCUCAUACAUGAGGAUCACCCAUGUUCACCCUUGGGUUCCCGGAGAAGGCAGUUUUC”: the “apparent Kd” value runs as follows: under setting [1], 306 nM; under setting [2], 521 nM.

Consider “UAUAUGUCAGGAUAUCGAUUGGAAUGGAAUUCAGUUCUGGUUGAGAAGGGACAUGAGGAUCACCCAUGUUUUUC”, for which the “apparent Kd” value was found to be 37.3 nM under setting [1] and 171 nM under setting [2].

Take “ACUACUUAGUGAGGAUAUACAUAAUUUAUAACUGUAGAAGGCACAAACCUCAAUACAUGAGGAUCACCCAUGUUAUAUAUCUAA”: the “apparent Kd” value was determined as 62.6 nM under setting [1] and 64.3 nM under setting [2].

For “GGAUAGGACAGAGGAUAUACGUGCUAGAGAUACUAGCAAAAUUACCUCACAUGAGGAUCACCCAUGUAGAAGGCUGUCCUAUCG”, the “apparent Kd” value was found to be 5.29 nM under setting [1] and 60.6 nM under setting [2].

In the case of “AGUUGGCGAGGAUAUACAUGAGGAUCACCCAUGUGAAAUAGAAUAGUGAGGAAGAAAAGUAGAAGGCGCUGACA”, the “apparent Kd” value by setting is: under setting [1], 58.6 nM; under setting [2], 323 nM.

In the case of “AAUACACUCUAGGAUAUUCAUGCCAGCAGUAUCGAAGAAGGAGAGACAUGAGGAUCACCCAUGUGGAAGCUCCU”, the “apparent Kd” value under setting [1] was 13.1 nM and the “apparent Kd” value under setting [2] was 16.4 nM.

For the sequence “GGACGUCAGAUUAACAUGAGGAUCACCCAUGUCUUUUGACAUGAGGAUAUCGAUCCUAAUUGGAUCGAGAAGGCAUGGACGUCC”, the “apparent Kd” value runs as follows: under setting [3], 1180 nM; under setting [4], 96.8 nM.

Regarding “AGCUACACCCAGAAGGACAUGAGGAUCACCCAUGUAGGAUAUGGGAGACACAGUCCCAUGUAGAGAAAUUACGCUAGUGUAGCG”, the “apparent Kd” value worked out at 102 nM under setting [3] and 46.5 nM under setting [4].

Regarding “AUAUACAUUCGAGGAUAUCGUUAAAAUGUUAUGCGAGAAGGCGAGUCAUGAUUUAUUAUUUAGGACAUGAGGAUCACCCAUGUA”, the “apparent Kd” value came to 40.2 nM under setting [3] and 33.1 nM under setting [4].

Turning to “AAUUAACUCACAGGAUAUAGCAGAGGUCGAGUGAACUUACACGCGACGAGGCUAGAAGGGUGACCACAUGAGGAUCACCCAUGU”, the “apparent Kd” value is, setting by setting: under setting [3], 872 nM; under setting [4], 103 nM.

For “UCUCGUUUCGCAGGAUAUGCUGGUCGGAAAUAAACCGGCCACAUGAGGAUCACCCAUGUGCCACAGCAGAAGGGUGACACUAGA”, the “apparent Kd” value turned out to be 527 nM under setting [3] and 53.9 nM under setting [4].

For the sequence “CUUUUGUGAGGAUAUCAGGUGUGCUAGCGUACUGGUACAUCUGAGAAGGCACAUGAGGAUCACCCAUGUUCCUC”, the “apparent Kd” value worked out at 42.2 nM under setting [1] and 238 nM under setting [2].

Turning to “CCUCGACAUGAGGAUCACCCAUGUCAGGAUAUUGUGUCUCGGGUUUUUUACCGAAAGGCGAGAAGGGAUGUGUG”, the “apparent Kd” value reads like this: under setting [1], 16.1 nM; under setting [2], 21 nM.

Regarding “ACAGAGCCUGACAUGAGGAUCACCCAUGUUAGAUUGUUAUGUCAGGAUAUUGUCUAGCAACUAGACAAGAAGGGAUGCUCUGUG”, the “apparent Kd” value runs as follows: under setting [3], 392 nM; under setting [4], 29.8 nM.

Turning to “UAUAUAUAGUAAGGAUAUGUAUUAAUUUAAUAAACAGAAGGUACUGACAUGAGGAUCACCCAUGUUUUAGUGUGGGCAUGUAGA”, the “apparent Kd” value is 98 nM under setting [1] and 140 nM under setting [2].

Take “GGCGAAGUAGGAUAUACAUGAGGAUCACCCAUGUAACCUGAUGGCGUAGGUCUUCUAUGUAGAAGGGCUACGCC”: the “apparent Kd” value turned out to be 15.9 nM under setting [1] and 16.9 nM under setting [2].

“CGGCACCAAGGAUAUACAUGAGGAUCACCCAUGUUUUUUGGGCCCUAAAGAUCUACGUGUAGAAGGUGGGUCGA”: the “apparent Kd” value was 58.8 nM under setting [1] and 59.6 nM under setting [2].

In the case of “AGUUAAUAUCGAGGAUAUAAGUCUAGGACAUGAGGAUCACCCAUGUAUGUCUUAGAAGGCGAUAUUAACAGCAUGUUACAUGCA”, the “apparent Kd” value reads like this: under setting [3], 28.3 nM; under setting [4], 6.89 nM.

Turning to “GGGACUUACGAGAAGGGCUACAUGAGGAUCACCCAUGUAAAUCUUCGGGUAGCAGGAUAUCGGCGGCUACAGGAGGGCCAAGUC”, the “apparent Kd” value was 14.3 nM under setting [1] and 90.7 nM under setting [2].

Turning to “ACUAAACGAGGAUAUACUGACAGGCCUCAAACAUACAUCAAACAUGAGGAUCACCCAUGUAGAAGGCGUAAACU”, the “apparent Kd” value under setting [1] stood at 34.5 nM and the “apparent Kd” value under setting [2] turned out to be 25.1 nM.

As for “GUACCUUAUGAGAAGGCGAUCAUGAAACAUGAUCGAGGAUAUCAUGUAAACAUGAGGAUCACCCAUGUAUGGGUAUUAUGGUAU”, the “apparent Kd” value by setting is: under setting [3], 43.9 nM; under setting [4], 11.3 nM.

Regarding “GACCUGAGUAAUAAUGUAGAAAUACAUGAGGAUCACCCAUGUAAGGAUAUGCAGUGGAAUACACUGCAGAAGGUACAUCUCAGG”, the “apparent Kd” value under setting [1] came to 16.6 nM and the “apparent Kd” value under setting [2] was determined as 29.6 nM.

As to “UACCUCACUUCUUUGACUCACAUGAGGAUCACCCAUGUAAUAUAGGAUAUGCAUUUUAUUUCUUUGCAGAAGGAUAUUAGUUUU”, the “apparent Kd” value under setting [1] is 42.8 nM and the “apparent Kd” value under setting [2] is 79.2 nM.

On to “AGUUACAAACUCAACAUGAGGAUCACCCAUGUACUCUCUUGUAAGGAUAUACAUUCGUAUUGAAAGUAGAAGGUACUAAUUAUG”, for which the “apparent Kd” value was 69.4 nM under setting [3] and 69.8 nM under setting [4].

“GUCCUCAAGACAGGAUAUCCAUACAACGCGCUAGGAGAAGGGUCUACAUGAGGAUCACCCAUGUGAUUCUGAGAAUUUGGUGGG”: the “apparent Kd” value reads like this: under setting [1], 313 nM; under setting [2], 148 nM.

“ACUUCUAAGCAGAAGGCAGUCAUAGUAUUCGUCAUGUAGACAUGAGGAUCACCCAUGUAUAGUACUGAGGAUAUGCUUGGAUAG”: the “apparent Kd” value is 24 nM under setting [1] and 24.4 nM under setting [2].

In the case of “AAAAAGUCAGGAUAUGCGAAGGCGUCUGAUAGACGAGGCUAGCAGAAGGGACAUGAGGAUCACCCAUGUAAAAA”, the “apparent Kd” value worked out at 31.9 nM under setting [1] and 45.2 nM under setting [2].

Regarding “GUUUUCGCAGGAUAUUAGAGUUUUUACAUGAGGAUCACCCAUGUUAAUUGGGUUAAUGUCUAAGAAGGGCGAUGUA”, the “apparent Kd” value under setting [1] stood at 67.6 nM and the “apparent Kd” value under setting [2] was found to be 101 nM.

“UCGAAAAUGCAAGGAUAUCAAUUAUAGCUAAAUUAGACAUGAGGAUCACCCAUGUAAAUAUGGAGUGAGAAGGUGCAAUAAUUU”: the “apparent Kd” value by setting is: under setting [3], 453 nM; under setting [4], 174 nM.

On to “ACAUCGACAGGAUAUACGUGAGUGGAAAAAGUGUAUCCACUACAUGAGGAUCACCCAUGUAGAAGGGUCGAUGA”, for which the “apparent Kd” value worked out at 18.5 nM under setting [1] and 19.8 nM under setting [2].

As for “ACGGCAAUCACAGGAUAUGGUUACAUGAGGAUCACCCAUGUCUAGGGUCUAAUUAGGUAUAACUACCAGAAGGGUGAAGGCCUA”, the “apparent Kd” value was determined as 97.1 nM under setting [1] and 80.1 nM under setting [2].

Regarding “GUGCGCGGCUAGGAUAUUGUGGGUUUUUGUCUGCGAGAAGGUGCCACAUGAGGAUCACCCAUGUGGUGUUGCUC”, the “apparent Kd” value reads like this: under setting [1], 24.1 nM; under setting [2], 30 nM.

For the sequence “AUUUUAAUAUAGGAUAUCGAUUUUAUUAUUUAACGAGAAGGAUAAACAUGAGGAUCACCCAUGUGGUAUCAUGG”, the “apparent Kd” value amounted to 158 nM under setting [1] and 140 nM under setting [2].

By apparent Kd is commonly meant a dissociation constant that holds for the conditions of the assay.
